A short description of data set [1]: Drug uptake in tumor of mouse xenografted with mouse B16 cells after 6 hrs. The conditions noted are these: in vivo. It is filed as ADME, Neoplasm.
A short description of data set [2]: Ratio of drug level in tumor to blood in mouse. The data set is classed as ADME, organism-based.
Data set [3] can be described thus: Drug uptake in tumor of mouse xenografted with mouse B16 cells assessed per gram of tissue after 15 mins. It is filed as ADME, Neoplasm. The conditions noted are these: in vivo, 0.25 h.
Data set [4] can be described thus: Drug uptake in tumor of mouse xenografted with mouse B16 cells assessed per gram of tissue after 3 hrs. The data set is classed as ADME, Neoplasm. The conditions noted are these: in vivo.
Data set [5] is described as follows: Drug uptake in tumor of mouse xenografted with mouse B16 cells assessed per gram of tissue after 72 hrs. It is filed as ADME, Neoplasm. Conditions: in vivo.
A short description of data set [6]: Cytotoxicity against human IPC227F cells after 48 hrs using Hoechst 33342 dye-based fluorescence microplate reader. It is filed as functional, cell-based. Summed up: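 Attached IPC227F human ocular melanoma cells were seeded and grown 24 h at 37 °C, 5% CO2, in DMEM with 10% fetal calf serum. Cells were then given fresh medium with increasing drug concentrations from DMSO stocks (DMSO final 0.025%) for 48 h, PBS-washed and frozen at -80 °C. Hoechst 33342 staining followed at room temperature in the dark. Fluorescence was read at 360/460 nm, survival was expressed as % of untreated control, and IC50 determined.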

Peptide text beside a SMILES is read from it. * marks the point of attachment. Cbz = O=C(OCc1ccccc1)* A value given as a limit tells only on which side of the number the result lay.

From ChEMBL document CHEMBL1909632, “New aldehyde and vinylsulfone proteasome inhibitors for targeted melanoma therapy” (Eur J Med Chem, 2011) come the findings set out here.

One may read the Kp as the ratio of the level in a tissue or fluid to that in plasma or blood. By IC50 is commonly meant the concentration that gives 50% inhibition. Higher therefore signals weaker potency in that assay.

`CCN(CC)CCNC(=O)c1ccc(C(=O)N[C@@H](CC(C)C)C(=O)N[C@@H](CC(C)C)C(=O)N[C@H](C=O)CC(C)C)c([125I])c1`: the figures for the Drug uptake in data set [1], in data set [3] and in data set [4] were 1.2%, 2.7% and 1.2%, respectively. The Kp in data set [2] was not below 1.
`CCCN(CCC)CCCCNC(=O)c1ccc([125I])cc1` came in with a Drug uptake in data set [5] of 3.2%.
On to `CCCN(CCC)CCNC(=O)c1ccc(C(=O)N[C@@H](CC(C)C)C(=O)N[C@@H](CC(C)C)C(=O)N[C@H](C=O)CC(C)C)cc1`, for which the IC50 in data set [6] was determined as 0.71 µM.
`CCCN(CCC)CCCCNC(=O)c1ccc(C(=O)N[C@@H](CC(C)C)C(=O)N[C@@H](CC(C)C)C(=O)N[C@H](C=O)CC(C)C)cc1` returned an IC50 in data set [6] of 4.18 µM.
In data set [6], `CCN(CC)CCNC(=O)c1ccc(C(=O)N[C@@H](Cc2ccccc2)C(=O)N[C@H](/C=C/S(C)(=O)=O)CC(C)C)cc1` showed an IC50 of 94.5 µM.
In data set [6], `CCN(CC)CCNC(=O)c1ccc(C(=O)N[C@@H](CC(C)C)C(=O)N[C@@H](CC(C)C)C(=O)N[C@H](/C=C/S(C)(=O)=O)CC(C)C)cc1` showed an IC50 of 28.7 µM.
The molecule `CCN(CC)CCNC(=O)c1ccc(C(=O)N[C@@H](Cc2ccccc2)C(=O)N[C@@H](CC(C)C)C(=O)N[C@H](/C=C/S(C)(=O)=O)CC(C)C)cc1` returned an IC50 in data set [6] of 120 µM.
`CCN(CC)CCNC(=O)c1ccc(C(=O)N[C@@H](Cc2ccccc2)C(=O)N[C@H](C=O)CC(C)C)cc1` displayed an IC50 in data set [6] of 20.9 µM.
In data set [6], `CCN(CC)CCNC(=O)c1ccc(C(=O)N[C@@H](CC(C)C)C(=O)N[C@@H](CC(C)C)C(=O)N[C@H](C=O)CC(C)C)cc1` gave an IC50 of 0.64 µM.
The molecule `CCN(CC)CCNC(=O)c1ccc(C(=O)N[C@@H](Cc2ccccc2)C(=O)N[C@@H](CC(C)C)C(=O)N[C@H](C=O)CC(C)C)cc1` displayed an IC50 in data set [6] of 11.9 µM.
As to `CC(C)C[C@@H](C=O)NC(=O)[C@H](CC(C)C)NC(=O)[C@H](CC(C)C)NC(=O)OCc1ccccc1` [MG-132] (Cbz-Leu-Leu-Leu-aldehyde), in data set [6], half-maximal inhibition (IC50) required 0.077 µM.
